According to ChEMBL document CHEMBL3351780, “Novel hybrids of metronidazole and quinolones: synthesis, bioactive evaluation, cytotoxicity, preliminary antimicrobial mechanism and effect of metal ions on their transportation by human serum albumin” (Eur J Med Chem, 2014):
Converted amounts (≈) assume the structure as drawn.

How the values were obtained:
[1] = test system: Streptococcus pneumoniae; test: Antibacterial activity against Streptococcus pneumoniae by two-fold serial dilution method; format: functional
How it was run: (§1)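 Standard two-fold serial dilution in 96-well microtest plates following NCCLS. Top dilutions printed as 32, 16, 8, 4, 2, 1, 0.5 ug/mL. Wells inoculated and held at 37 °C for 24 h. Growth judged visually and by spectrophotometer, in triplicate. MIC is the lowest concentration giving complete growth inhibition.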

[2] = test system: Micrococcus luteus; test: Antibacterial activity against Micrococcus luteus by two-fold serial dilution method; format: functional; how it was run: as §1
[3] = test system: Staphylococcus aureus; test: Antibacterial activity against methicillin-resistant Staphylococcus aureus N315 by two-fold serial dilution method; format: functional
How it was run: (§2)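 MIC read as the lowest concentration giving complete growth inhibition. Two-fold serial dilutions were made in 96-well plates following NCCLS, giving a series down to 0.5 µg/mL (…32, 16, 8, 4, 2, 1, 0.5). Plates were inoculated and incubated at 37 °C for 24 h. A DMSO-with-inoculum control without drug was included. Growth was monitored visually and spectrophotometrically, in triplicate.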

[4] = test system: Staphylococcus aureus; test: Antibacterial activity against Staphylococcus aureus ATCC 25923 by two-fold serial dilution method; format: functional; how it was run: as §1
[5] = test system: Bacillus spizizenii; test: Antibacterial activity against Bacillus subtilis ATCC 6633 by two-fold serial dilution method; format: functional; how it was run: as §1
[6] = test system: Pseudomonas aeruginosa; test: Antibacterial activity against Pseudomonas aeruginosa by two-fold serial dilution method; format: functional; how it was run: as §1
[7] = test system: Escherichia coli; test: Antibacterial activity against Escherichia coli DH52 by two-fold serial dilution method; format: functional; how it was run: as §1
[8] = test system: Shigella dysenteriae; test: Antibacterial activity against Shigella dysenteriae by two-fold serial dilution method; format: functional; how it was run: as §2
[9] = Antibacterial activity against Eberthella typhosa by two-fold serial dilution method; format: functional; how it was run: as §2
[10] = test system: Cyberlindnera jadinii; test: Antifungal activity against Candida utilis after 24 hrs by microbroth dilution method; format: functional; conditions: Williopsis jadinii
How it was run: (§3)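 Spore suspension prepared in sterile distilled water from one-day-old cultures on Sabouraud agar, final 1-5 x 10^3 spores/mL. Compounds were serially diluted in RPMI 1640 to give eleven dilutions. Incubation at 35 °C for 24 h. Growth read visually and spectrophotometrically, in triplicate. MIC is the lowest concentration with complete inhibition.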

[11] = test system: Saccharomyces cerevisiae; test: Antifungal activity against Saccharomyces cerevisiae after 24 hrs by microbroth dilution method; format: functional; how it was run: as §3
[12] = test system: Candida albicans; test: Antifungal activity against Candida albicans ATCC 76615 after 24 hrs by microbroth dilution method; format: functional; conditions: ATCC 76615, 24 h; how it was run: as §3
[13] = test system: Pichia norvegensis; test: Antifungal activity against Candida mycoderma after 24 hrs by microbroth dilution method; format: functional
[14] = Cytotoxicity against human A549 cells assessed as cell viability at 256 ug/ml after 24 hrs by CCK-8 assay; format: cell-based; conditions: read-out: Activity
How it was run: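 A549 cells were plated and allowed to attach for 24 h, then medium with the compound was added. The compound came from DMSO stocks diluted in medium to 8, 16, 32, 64, 128 and 256 µg/mL. Cells were kept at 37 °C in 5% CO2. Viability was read by CCK-8 absorbance at 450 nm against a drug-free control, three replicates.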

[15] = Dissociation constant, pKa of the compound by UV-spectroscopy; format: physicochemical
How it was run: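 DMSO stock at 4.0 × 10^-3 mol/L added to 2 mL of buffer, then shaken 10 min at room temperature. Buffers were acetate (pH 4.0–5.0), MES (5.5–6.5), HEPES (7.0–8.0) and CHES (8.5–9.4), each from 500 mM stocks. Scans ran 210–400 nm and were normalized. Absolute differences from the acid spectrum were summed at 244 and 308 nm, plotted against pH and fitted to obtain pKa.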

[16] = Octanol-water partition co-efficient, log P of the compound by shake flask method; format: physicochemical
[17] = Aqueous solubility of the compound by UV-spectrophotometry; format: physicochemical
[18] = Cytotoxicity against human LO2 cells assessed as inhibition of cell viability at 8 ug/ml after 24 hrs by MTT assay; format: cell-based, L02; conditions: read-out: INH
How it was run: (§4)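 LO2 hepatocytes were plated and left to attach for 24 h. DMSO stocks were diluted in medium and added, and cells were cultured for 24 h at 37 °C in humidified 5% CO2. MTT absorbance read at 490 nm. Three parallels. Inhibition computed as percent reduction of viable cells against drug-free control.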

[19] = Cytotoxicity against human LO2 cells assessed as inhibition of cell viability at 16 ug/ml after 24 hrs by MTT assay; format: cell-based, L02; conditions: read-out: INH; how it was run: as §4
[20] = Cytotoxicity against human LO2 cells assessed as inhibition of cell viability at 32 ug/ml after 24 hrs by MTT assay; format: cell-based, L02; conditions: read-out: INH; how it was run: as §4
[21] = Cytotoxicity against human LO2 cells assessed as inhibition of cell viability at 64 ug/ml after 24 hrs by MTT assay; format: cell-based, L02; conditions: read-out: INH; how it was run: as §4
[22] = Cytotoxicity against human LO2 cells assessed as inhibition of cell viability at 128 ug/ml after 24 hrs by MTT assay; format: cell-based, L02; conditions: read-out: INH
How it was run: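 Human hepatocyte LO2 cells were plated, attached for 24 h, then exposed to the compound diluted in medium from DMSO stock, at 37 °C in 5% CO2. Viability was read by MTT at 490 nm. Inhibition was calculated as the percent reduction of viable cells versus a drug-free control, mean of three parallels.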

[23] = molecular target: T1, Albumin (Homo sapiens, UniProt P02768); test: Binding affinity to human serum albumin by fluorescence spectrophotometry; format: ADME; conditions: isolated protein
T1 sequence (P02768 whole entry): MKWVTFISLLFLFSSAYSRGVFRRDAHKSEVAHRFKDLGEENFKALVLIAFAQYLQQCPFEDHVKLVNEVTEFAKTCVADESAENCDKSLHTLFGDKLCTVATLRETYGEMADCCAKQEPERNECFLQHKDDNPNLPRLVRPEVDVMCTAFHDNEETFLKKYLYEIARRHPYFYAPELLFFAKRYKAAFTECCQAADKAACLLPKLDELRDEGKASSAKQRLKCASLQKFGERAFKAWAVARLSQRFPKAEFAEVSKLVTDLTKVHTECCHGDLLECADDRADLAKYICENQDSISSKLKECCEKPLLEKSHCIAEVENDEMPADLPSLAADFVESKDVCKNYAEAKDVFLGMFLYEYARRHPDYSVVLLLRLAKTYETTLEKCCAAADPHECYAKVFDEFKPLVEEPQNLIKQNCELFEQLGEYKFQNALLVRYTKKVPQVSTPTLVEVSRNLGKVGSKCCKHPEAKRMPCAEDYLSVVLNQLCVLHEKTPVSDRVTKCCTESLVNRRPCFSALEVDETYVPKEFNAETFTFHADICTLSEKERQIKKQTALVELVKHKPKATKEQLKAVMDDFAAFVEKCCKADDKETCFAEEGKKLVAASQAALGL
How it was run: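 HSA dissolved in Tris-HCl buffer (0.05 M Tris, 0.15 M NaCl, pH 7.4). Fluorescence emission scanned 300-450 nm at 298 K with excitation at 295 nm, 2.5 nm slits and 1.0 cm quartz cells.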

[24] = molecular target: T1, Albumin; test: Binding affinity to human serum albumin by fluorescence spectrophotometry in presence of Ni2+; format: ADME; conditions: isolated protein
How it was run: (§5)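 HSA-compound fluorescence measured in Tris-HCl (0.05 M Tris, 0.15 M NaCl, pH 7.4) with added metal chloride (CaCl2, KCl, MgCl2 or NiCl2). Excitation 295 nm, emission 300-450 nm, 298 K, 2.5 nm slits. The metal-ion effect is expressed as the ratio Kb/K0.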

[25] = molecular target: T1, Albumin; test: Binding affinity to human serum albumin by fluorescence spectrophotometry in presence of Ca2+; format: ADME; conditions: isolated protein; how it was run: as §5
[26] = molecular target: T1, Albumin; test: Binding affinity to human serum albumin by fluorescence spectrophotometry in presence of Mg2+; format: ADME; conditions: isolated protein; how it was run: as §5
[27] = molecular target: T1, Albumin; test: Binding affinity to human serum albumin by fluorescence spectrophotometry in presence of K+; format: ADME; conditions: isolated protein; how it was run: as §5
[28] = test system: Calf thymus DNA; test: Binding affinity to calf thymus DNA by UV-vis spectroscopy; format: nucleic-acid assay; conditions: Bos taurus
How it was run: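 Calf thymus DNA held at a fixed concentration and titrated with increasing amounts of the compound. UV-vis absorption spectra were recorded at room temperature in 1.0 cm quartz cells, following the DNA band at 260 nm.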

[29] = molecular target: T1, Albumin; test: Drug transport index, ratio of Kb to K0 for human serum albumin by fluorescence spectrophotometry in presence of Ca2+; format: ADME
How it was run: (§6)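 HSA in Tris-HCl (0.05 M Tris, 0.15 M NaCl, pH 7.4) with compound, in the presence of CaCl2, KCl, MgCl2 or NiCl2. Fluorescence was excited at 295 nm and emission recorded from 300 to 450 nm at 298 K, with 2.5 nm slits. Binding constants with the metal ion (Kb) and without it (K0) were expressed as Kb/K0.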

[30] = molecular target: T1, Albumin; test: Drug transport index, ratio of Kb to K0 for human serum albumin by fluorescence spectrophotometry in presence of Ni2+; format: ADME; how it was run: as §6
[31] = molecular target: T1, Albumin; test: Drug transport index, ratio of Kb to K0 for human serum albumin by fluorescence spectrophotometry in presence of Mg2+; format: ADME; how it was run: as §6
[32] = molecular target: T1, Albumin; test: Drug transport index, ratio of Kb to K0 for human serum albumin by fluorescence spectrophotometry in presence of […]; format: ADME; how it was run: as §6

SMILES | MIC [1] | MIC [2] | MIC [3] | MIC [4] | MIC [5] | MIC [6] | MIC [7] | MIC [8] | MIC [9] | MIC [10] | MIC [11] | MIC [12] | MIC [13] | viability at 24 h, 256 ug/ml [14] | pKa [15] | logP [16] | solubility [17] | other results
Cc1ccc2c(c1)c(=O)c(C(=O)O)cn2CC(O)Cn1c([N+](=O)[O-])cnc1C (centres undefined) | 4 µg/mL (≈ 10.4 µM) | 1 µg/mL (≈ 2.59 µM) | 4 µg/mL (≈ 10.4 µM) | 8 µg/mL (≈ 20.7 µM) | 8 µg/mL (≈ 20.7 µM) | 2 µg/mL (≈ 5.18 µM) | 1 µg/mL (≈ 2.59 µM) | 8 µg/mL (≈ 20.7 µM) | 8 µg/mL (≈ 20.7 µM) | 512 µg/mL (≈ 1330 µM) | 2 µg/mL (≈ 5.18 µM) | 16 µg/mL (≈ 41.4 µM) | 256 µg/mL (≈ 663 µM) | > 83% | 6.43 | -0.03 | 390 µg/mL (≈ 1010 µM) | 
Cc1ncc([N+](=O)[O-])n1CC(O)Cn1cc(C(=O)O)c(=O)c2cccc(F)c21 (centres undefined) | 32 µg/mL (≈ 82 µM) | 4 µg/mL (≈ 10.2 µM) | 4 µg/mL (≈ 10.2 µM) | 8 µg/mL (≈ 20.5 µM) | 16 µg/mL (≈ 41 µM) | 2 µg/mL (≈ 5.12 µM) | 4 µg/mL (≈ 10.2 µM) | 8 µg/mL (≈ 20.5 µM) | 4 µg/mL (≈ 10.2 µM) | 256 µg/mL (≈ 656 µM) | 64 µg/mL (≈ 164 µM) | 256 µg/mL (≈ 656 µM) | 512 µg/mL (≈ 1310 µM) |  | 5.12 | -0.13 | 390 µg/mL (≈ 999 µM) | 
Cc1ccc2c(c1)c(=O)c(C(=O)O)cn2CC(O)Cn1cnc([N+](=O)[O-])c1 (centres undefined) | 32 µg/mL (≈ 85.9 µM) | 8 µg/mL (≈ 21.5 µM) | 8 µg/mL (≈ 21.5 µM) | 0.5 µg/mL (≈ 1.34 µM) | 1 µg/mL (≈ 2.69 µM) | 1 µg/mL (≈ 2.69 µM) | 16 µg/mL (≈ 43 µM) | 4 µg/mL (≈ 10.7 µM) | 4 µg/mL (≈ 10.7 µM) | 256 µg/mL (≈ 688 µM) | 4 µg/mL (≈ 10.7 µM) | 16 µg/mL (≈ 43 µM) | 64 µg/mL (≈ 172 µM) | > 83% |  |  |  | 
Cc1ncc([N+](=O)[O-])n1CC(O)Cn1cc(C(=O)O)c(=O)c2ccc(C(F)(F)F)cc21 (centres undefined) | 4 µg/mL (≈ 9.08 µM) | 1 µg/mL (≈ 2.27 µM) | 1 µg/mL (≈ 2.27 µM) | 4 µg/mL (≈ 9.08 µM) | 4 µg/mL (≈ 9.08 µM) | 4 µg/mL (≈ 9.08 µM) | 0.5 µg/mL (≈ 1.14 µM) | 0.5 µg/mL (≈ 1.14 µM) | 8 µg/mL (≈ 18.2 µM) | 512 µg/mL (≈ 1160 µM) | 64 µg/mL (≈ 145 µM) | 64 µg/mL (≈ 145 µM) | 64 µg/mL (≈ 145 µM) | > 83% | 5.6 | -0.25 | 790 µg/mL (≈ 1790 µM) | cytotoxicity at 24 h, 8 ug/ml [18]: 3.6%; cytotoxicity at 24 h, 16 ug/ml [19]: 6.7%; cytotoxicity at 24 h, 32 ug/ml [20]: 10.3%; cytotoxicity at 24 h, 64 ug/ml [21]: 15.2%; cytotoxicity at 24 h, 128 ug/ml [22]: 17.5%; Kb [23]: 5.15 ×10⁴ L/mol; Kb [24]: 5.07 ×10⁴ L/mol; Kb [25]: 3.61 ×10⁴ L/mol; Kb [26]: 5.63 ×10⁴ L/mol; Kb [27]: 3.42 ×10⁴ L/mol; Activity [28]: Dose-dependent effect; Ratio [29]: 1.43; Ratio [30]: 1.02; Ratio [31]: 0.91; Ratio [32]: 1.51
